ChEMBL document CHEMBL1649446, “Comparative antipneumococcal activities of sulopenem and other drugs” (2009)
≈ marks a conversion by molar mass, not a printed value.

Legend:
Assay type in all cases: functional
Streptococcus pneumoniae [1] = assay: Antimicrobial activity against penicillin-susceptible Streptococcus pneumoniae by agar dilution method
Streptococcus pneumoniae [2] = assay: Antimicrobial activity against penicillin-intermediate Streptococcus pneumoniae by agar dilution method
Streptococcus pneumoniae [3] = assay: Antimicrobial activity against penicillin-resistant Streptococcus pneumoniae by agar dilution method
Procedure, shortened: (§1)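 Agar dilution MIC on Mueller-Hinton agar with 5% sheep blood, inocula 10^4 CFU/spot; amoxicillin-clavulanate combined 1:2; S. pneumoniae ATCC 49619 quality control each run.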

Streptococcus pneumoniae [4] = assay: Antimicrobial activity against Streptococcus pneumoniae 19A by agar dilution method; procedure, shortened: as §1
Streptococcus pneumoniae [5] = assay: Antimicrobial activity against Streptococcus pneumoniae 1 by time-kill analysis
Procedure, shortened: (§2)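 Time-kill in cation-adjusted Mueller-Hinton broth with 5% lysed horse blood; inocula 5 × 105 to 5 × 10^6 CFU/ml; drugs at MIC, 2× and 4× MIC; 35°C shaking water bath; viable counts at 0, 3, 6, 12 and 24 h. Bactericidal if ≥3 log10 CFU/ml (99.9%) reduction from original inoculum; 90% and 99% killing also scored.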

Streptococcus pneumoniae [6] = assay: Antimicrobial activity against Streptococcus pneumoniae 2 by time-kill analysis
Procedure, shortened: (§3)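 Time-kill in cation-adjusted Mueller-Hinton broth with 5% lysed horse blood; inocula 5 × 105 to 5 × 10^6 CFU/ml; drugs at MIC, 2× and 4× MIC; 35°C shaking water bath; viable counts at 0, 3, 6, 12, 24 h. Bactericidal = ≥3 log10 CFU/ml (99.9%) drop from original inoculum; 90%/99%/99.9% killing scored per strain.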

Streptococcus pneumoniae [7] = assay: Antimicrobial activity against Streptococcus pneumoniae 3 by time-kill analysis; procedure, shortened: as §3
Streptococcus pneumoniae [8] = assay: Antimicrobial activity against Streptococcus pneumoniae 4 by time-kill analysis; procedure, shortened: as §3
Streptococcus pneumoniae [9] = assay: Antimicrobial activity against Streptococcus pneumoniae 5 by time-kill analysis; procedure, shortened: as §2
Streptococcus pneumoniae [10] = assay: Antimicrobial activity against Streptococcus pneumoniae 6 by time-kill analysis; procedure, shortened: as §3
Streptococcus pneumoniae [11] = assay: Antimicrobial activity against Streptococcus pneumoniae 7 by time-kill analysis; procedure, shortened: as §3
Streptococcus pneumoniae [12] = assay: Antimicrobial activity against Streptococcus pneumoniae 8 by time-kill analysis; procedure, shortened: as §3
Streptococcus pneumoniae [13] = assay: Antimicrobial activity against Streptococcus pneumoniae 9 by time-kill analysis; procedure, shortened: as §2
Streptococcus pneumoniae [14] = assay: Antimicrobial activity against Streptococcus pneumoniae 10 by time-kill analysis; procedure, shortened: as §3
Streptococcus pneumoniae [15] = assay: Antimicrobial activity against Streptococcus pneumoniae 11 by time-kill analysis; procedure, shortened: as §3
Streptococcus pneumoniae [16] = assay: Antimicrobial activity against Streptococcus pneumoniae 12 by time-kill analysis; procedure, shortened: as §3
Streptococcus pneumoniae [17] = assay: Antimicrobial activity against Streptococcus pneumoniae isolate 24 by agar dilution method
Streptococcus pneumoniae [18] = assay: Antimicrobial activity against Streptococcus pneumoniae isolate 33 by agar dilution method; procedure, shortened: as §1
Streptococcus pneumoniae [19] = assay: Antimicrobial activity against Streptococcus pneumoniae isolate 37 by agar dilution method; procedure, shortened: as §1
Streptococcus pneumoniae [20] = assay: Antimicrobial activity against Streptococcus pneumoniae isolate 1055 by agar dilution method
Streptococcus pneumoniae [21] = assay: Antimicrobial activity against Streptococcus pneumoniae isolate 1146 by agar dilution method; procedure, shortened: as §1
Streptococcus pneumoniae [22] = assay: Antimicrobial activity against Streptococcus pneumoniae isolate 1147 by agar dilution method; procedure, shortened: as §1
Streptococcus pneumoniae [23] = assay: Antimicrobial activity against Streptococcus pneumoniae isolate 1384 by agar dilution method; procedure, shortened: as §1
Streptococcus pneumoniae [24] = assay: Antimicrobial activity against Streptococcus pneumoniae isolate 1394 by agar dilution method
Streptococcus pneumoniae [25] = assay: Antimicrobial activity against Streptococcus pneumoniae isolate 1397 by agar dilution method; procedure, shortened: as §1
Streptococcus pneumoniae [26] = assay: Antimicrobial activity against Streptococcus pneumoniae isolate 1424 by agar dilution method; procedure, shortened: as §1
Streptococcus pneumoniae [27] = assay: Antimicrobial activity against Streptococcus pneumoniae isolate 1564 by agar dilution method
Streptococcus pneumoniae [28] = assay: Antimicrobial activity against Streptococcus pneumoniae isolate 2617 by agar dilution method; procedure, shortened: as §1
Streptococcus pneumoniae [29] = assay: Antimicrobial activity against Streptococcus pneumoniae isolate 2686 by agar dilution method; procedure, shortened: as §1
Streptococcus pneumoniae [30] = assay: Antimicrobial activity against Streptococcus pneumoniae isolate 2688 by agar dilution method; procedure, shortened: as §1
Streptococcus pneumoniae [31] = assay: Antimicrobial activity against Streptococcus pneumoniae isolate 2874 by agar dilution method; procedure, shortened: as §1
Streptococcus pneumoniae [32] = assay: Antimicrobial activity against Streptococcus pneumoniae isolate 2880 by agar dilution method; procedure, shortened: as §1
Streptococcus pneumoniae [33] = assay: Antimicrobial activity against Streptococcus pneumoniae isolate 3260 by agar dilution method
Streptococcus pneumoniae [34] = assay: Antimicrobial activity against Streptococcus pneumoniae isolate 3263 by agar dilution method
Streptococcus pneumoniae [35] = assay: Antimicrobial activity against Streptococcus pneumoniae isolate 3275 by agar dilution method; procedure, shortened: as §1
Streptococcus pneumoniae [36] = assay: Antimicrobial activity against Streptococcus pneumoniae isolate 3282 by agar dilution method
Streptococcus pneumoniae [37] = assay: Antimicrobial activity against Streptococcus pneumoniae isolate 3346 by agar dilution method
Streptococcus pneumoniae [38] = assay: Antimicrobial activity against Streptococcus pneumoniae isolate 3374 by agar dilution method; procedure, shortened: as §1
Streptococcus pneumoniae [39] = assay: Antimicrobial activity against Streptococcus pneumoniae isolate 3412 by agar dilution method; procedure, shortened: as §1
Streptococcus pneumoniae [40] = assay: Antimicrobial activity against Streptococcus pneumoniae isolate 3455 by agar dilution method
Streptococcus pneumoniae [41] = assay: Antimicrobial activity against Streptococcus pneumoniae isolate 3458 by agar dilution method
Streptococcus pneumoniae [42] = assay: Antimicrobial activity against Streptococcus pneumoniae isolate 3481 by agar dilution method; procedure, shortened: as §1
Streptococcus pneumoniae [43] = assay: Antimicrobial activity against Streptococcus pneumoniae isolate 3587 by agar dilution method
Streptococcus pneumoniae [44] = assay: Antimicrobial activity against Streptococcus pneumoniae isolate 3681 by agar dilution method; procedure, shortened: as §1
Streptococcus pneumoniae [45] = assay: Antimicrobial activity against Streptococcus pneumoniae isolate 3791 by agar dilution method; procedure, shortened: as §1
Streptococcus pneumoniae [46] = assay: Antimicrobial activity against Streptococcus pneumoniae isolate 4747 by agar dilution method; procedure, shortened: as §1
Streptococcus pneumoniae [47] = assay: Antimicrobial activity against Streptococcus pneumoniae isolate 4755 by agar dilution method; procedure, shortened: as §1

COCC1=C(C(=O)O)N2C(=O)[C@@H](NC(=O)/C(=N\OC)c3csc(N)n3)[C@H]2SC1 [CEFPODOXIME]
MIC (Streptococcus pneumoniae [1]): 0.03 µg/mL (≈ 0.0702 µM)
MIC50 (Streptococcus pneumoniae [1]): 0.03 µg/mL (≈ 0.0702 µM)
MIC90 (Streptococcus pneumoniae [1]): 0.06 µg/mL (≈ 0.14 µM)
MIC50 (Streptococcus pneumoniae [2]): 0.25 µg/mL (≈ 0.585 µM)
MIC90 (Streptococcus pneumoniae [2]): 2 µg/mL (≈ 4.68 µM)
MIC50 (Streptococcus pneumoniae [3]): 4 µg/mL (≈ 9.36 µM)
MIC90 (Streptococcus pneumoniae [3]): 8 µg/mL (≈ 18.7 µM)
MIC50 (Streptococcus pneumoniae [4]): 8 µg/mL (≈ 18.7 µM)
MIC90 (Streptococcus pneumoniae [4]): 8 µg/mL (≈ 18.7 µM)
MIC (Streptococcus pneumoniae [5]): 0.03 µg/mL (≈ 0.0702 µM)
MIC (Streptococcus pneumoniae [6]): 0.016 µg/mL (≈ 0.0374 µM)
MIC (Streptococcus pneumoniae [7]): 0.5 µg/mL (≈ 1.17 µM)
MIC (Streptococcus pneumoniae [8]): 8 µg/mL (≈ 18.7 µM)
MIC (Streptococcus pneumoniae [9]): 8 µg/mL (≈ 18.7 µM)
MIC (Streptococcus pneumoniae [10]): 0.5 µg/mL (≈ 1.17 µM)
MIC (Streptococcus pneumoniae [11]): 4 µg/mL (≈ 9.36 µM)
MIC (Streptococcus pneumoniae [12]): 4 µg/mL (≈ 9.36 µM)
MIC (Streptococcus pneumoniae [13]): 0.25 µg/mL (≈ 0.585 µM)
MIC (Streptococcus pneumoniae [14]): 0.25 µg/mL (≈ 0.585 µM)
MIC (Streptococcus pneumoniae [15]): 4 µg/mL (≈ 9.36 µM)
MIC (Streptococcus pneumoniae [16]): 2 µg/mL (≈ 4.68 µM)
MIC (Streptococcus pneumoniae [17]): 2 µg/mL (≈ 4.68 µM)
MIC (Streptococcus pneumoniae [18]): 4 µg/mL (≈ 9.36 µM)
MIC (Streptococcus pneumoniae [19]): 4 µg/mL (≈ 9.36 µM)
MIC (Streptococcus pneumoniae [20]): 2 µg/mL (≈ 4.68 µM)
MIC (Streptococcus pneumoniae [21]): 8 µg/mL (≈ 18.7 µM)
MIC (Streptococcus pneumoniae [22]): 8 µg/mL (≈ 18.7 µM)
MIC (Streptococcus pneumoniae [23]): 4 µg/mL (≈ 9.36 µM)
MIC (Streptococcus pneumoniae [24]): 8 µg/mL (≈ 18.7 µM)
MIC (Streptococcus pneumoniae [25]): 4 µg/mL (≈ 9.36 µM)
MIC (Streptococcus pneumoniae [26]): 4 µg/mL (≈ 9.36 µM)
MIC (Streptococcus pneumoniae [27]): 32 µg/mL (≈ 74.9 µM)
MIC (Streptococcus pneumoniae [28]): 2 µg/mL (≈ 4.68 µM)
MIC (Streptococcus pneumoniae [29]): 8 µg/mL (≈ 18.7 µM)
MIC (Streptococcus pneumoniae [30]): 32 µg/mL (≈ 74.9 µM)
MIC (Streptococcus pneumoniae [31]): 4 µg/mL (≈ 9.36 µM)
MIC (Streptococcus pneumoniae [32]): 2 µg/mL (≈ 4.68 µM)
MIC (Streptococcus pneumoniae [33]): 2 µg/mL (≈ 4.68 µM)
MIC (Streptococcus pneumoniae [34]): 4 µg/mL (≈ 9.36 µM)
MIC (Streptococcus pneumoniae [35]): 1 µg/mL (≈ 2.34 µM)
MIC (Streptococcus pneumoniae [36]): 2 µg/mL (≈ 4.68 µM)
MIC (Streptococcus pneumoniae [37]): 4 µg/mL (≈ 9.36 µM)
MIC (Streptococcus pneumoniae [38]): 4 µg/mL (≈ 9.36 µM)
MIC (Streptococcus pneumoniae [39]): 4 µg/mL (≈ 9.36 µM)
MIC (Streptococcus pneumoniae [40]): 4 µg/mL (≈ 9.36 µM)
MIC (Streptococcus pneumoniae [41]): 4 µg/mL (≈ 9.36 µM)
MIC (Streptococcus pneumoniae [42]): 4 µg/mL (≈ 9.36 µM)
MIC (Streptococcus pneumoniae [43]): 4 µg/mL (≈ 9.36 µM)
MIC (Streptococcus pneumoniae [44]): 4 µg/mL (≈ 9.36 µM)
MIC (Streptococcus pneumoniae [45]): 4 µg/mL (≈ 9.36 µM)
MIC (Streptococcus pneumoniae [46]): 2 µg/mL (≈ 4.68 µM)
MIC (Streptococcus pneumoniae [47]): 4 µg/mL (≈ 9.36 µM)
